Results reported in ChEMBL document CHEMBL1287649, “Synthesis and anti-tubercular and antimicrobial activities of some 2r,4c-diaryl-3-azabicyclo[3.3.1]nonan-9-one N-isonicotinoylhydrazone derivatives” (2010).

Experiments:
[1] = test system: Mycobacterium tuberculosis; test: Antitubercular activity against isoniazid-resistant Mycobacterium tuberculosis assessed as reduction of relative light unit at 1 ug/ml after 72 hrs by luciferase reporter phage assay relative to control; assay type: functional; design: scale not given: the % may be the effect or the level left
How it was run: (§1)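 Luciferase reporter phage assay. Luminescence (RLU) integrated for 10 s on a luminometer, in duplicate per sample and averaged. Percent RLU reduction calculated against untreated control. Run repeated if the control mean RLU was below 1000.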

[2] = test system: Mycobacterium tuberculosis; test: Antitubercular activity against isoniazid-resistant Mycobacterium tuberculosis assessed as reduction of relative light unit at 2 ug/ml after 72 hrs by luciferase reporter phage assay relative to control; assay type: functional; design: scale not given: the % may be the effect or the level left; how it was run: as §1

Work on O=C(N/N=C1\C2CCCC1[C@H](c1ccc(F)cc1)N[C@@H]2c1ccc(F)cc1)c1ccncc1 yielded an Activity [1] of 67.63% and an Activity [2] of 75.08%.
O=C(N/N=C1\C2CCCC1[C@H](c1ccccc1)N[C@@H]2c1ccccc1)c1ccncc1 showed an Activity [1] of 69.6% and an Activity [2] of 77.52%.
Compound COc1cccc([C@H]2N[C@@H](c3cccc(OC)c3)C3CCCC2/C3=N\NC(=O)c2ccncc2)c1 has an Activity [1] of 69.18% and an Activity [2] of 78.33%.
With NNC(=O)c1ccncc1 [ISONIAZID] the Activity [1] was 89.65% and the Activity [2] was 95.85%.
Compound O=C(N/N=C1\C2CCCC1[C@H](c1cccc(Cl)c1)N[C@@H]2c1cccc(Cl)c1)c1ccncc1 has an Activity [1] of 65.42% and an Activity [2] of 75.83%.
For O=C(N/N=C1\C2CCCC1[C@H](c1ccc(Cl)cc1)N[C@@H]2c1ccc(Cl)cc1)c1ccncc1, the Activity [1] was 63.61% and the Activity [2] was 73.28%.
Compound Cc1ccc([C@H]2N[C@@H](c3ccc(C)cc3)C3CCCC2/C3=N\NC(=O)c2ccncc2)cc1 has an Activity [1] of 62.3% and an Activity [2] of 71.07%.
Work on COc1ccc([C@H]2N[C@@H](c3ccc(OC)cc3)C3CCCC2/C3=N\NC(=O)c2ccncc2)cc1 yielded an Activity [1] of 67.07% and an Activity [2] of 74.19%.
